In brackets after ≈: the same amount, converted by molar mass.
Legend:
[1] = Oral bioavailability in BALB/C mouse at 10 mg/kg by LC-MS/MS method; type: ADME, organism-based; details: BALB/C, in vivo
In short: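 Bioavailability from single-dose iv (2 mg/kg, 5% DMSO/40% PEG400/55% saline) and oral gavage (10 mg/kg, 0.445% microcrystalline cellulose microsuspension) studies in BALB/C nude mice (N = 16 per arm); plasma at eight (po) or nine (iv) time points, LC-MS/MS, noncompartmental analysis.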

[2] = Clearance in mouse liver microsomes at 1 uM incubated for 10 mins by LC-MS/MS method; type: ADME, Microsome
In short: (§1)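 Liver microsomes (human or mouse, 0.5 mg/mL) in 100 mM potassium phosphate pH 7.4 with 1 μM compound, prewarmed 10 min at 37 °C, started with NADPH (10 mM); stopped at 0, 3, 6, 9, 15, 30 min with ice-cold methanol containing tolbutamide internal standard; LC-MS/MS. Hepatic clearance (mL/min/kg) calculated from intrinsic clearance.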

[3] = Clearance in BALB/C mouse at 10 mg/kg, po or 2 mg/kg, iv by LC-MS/MS method; type: ADME, organism-based; details: in vivo
In short: (§2)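 Female-unspecified BALB/C nude mice (15−20 g, N = 16 per arm); iv bolus 2 mg/kg in 5% DMSO/40% PEG400/55% saline and/or oral gavage 10 mg/kg as 0.445% microcrystalline cellulose microsuspension. Blood sampled at nine (iv) or eight (po) time points into sodium heparin tubes; plasma by LC-MS/MS; noncompartmental analysis.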

[4] = Solubility in 50 mM phosphate buffer at pH 6.5 by HPLC method; type: physicochemical
In short: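 10 mM DMSO stock dried, residue redissolved in 50 mM phosphate buffer pH 6.5, stirred 1 h and shaken 2 h, left overnight, filtered and analysed by HPLC against calibration standards of 50−500 μM diluted from the DMSO stock.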

[5] = biological target: Histone deacetylase (Homo sapiens) (UniProt Q13547+O15379+Q9UBN7+Q92769+Q9UQL6+Q8WUI4+Q9BY41+Q96DB2+P56524+Q9UKV0+Q969S8); assay: Inhibition of Class 1 histone deacetylase in human HeLa cells assessed as induction in p21 protein expression at 3 uM incubated for 16 hrs by luciferase reporter gene assay relative to HDAC inhibitor entinostat; type: cell-based; design: scale not given: the % may be the effect or the level left
[6] = AUC in BALB/C mouse at 10 mg/kg, po or 2 mg/kg, iv by LC-MS/MS method; type: ADME, organism-based, Plasma; details: BALB/C, plasma; in short: as §2
[7] = Half life in BALB/C mouse at 10 mg/kg, po or 2 mg/kg, iv by LC-MS/MS method; type: ADME, organism-based; details: BALB/C, in vivo; in short: as §2
[8] = Volume of distribution at steady state in BALB/C mouse at 10 mg/kg, po or 2 mg/kg, iv by LC-MS/MS method; type: ADME, organism-based; design: unit not given here; details: in vivo, read-out: Vdss
In short: (§3)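 Single-dose PK: iv bolus 2 mg/kg in 5% DMSO/40% PEG400/55% saline and/or oral gavage 10 mg/kg as 0.445% microcrystalline cellulose microsuspension; BALB/C nude mice (15−20 g, N = 16 per arm) or male Sprague−Dawley rats (250 ± 20 g, N = 3). Blood at eight (po) or nine (iv) time points into sodium heparin, plasma by LC-MS/MS, noncompartmental analysis.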

[9] = Tmax in BALB/C mouse at 10 mg/kg, po or 2 mg/kg, iv by LC-MS/MS method; type: ADME, organism-based; details: BALB/C, in vivo; in short: as §3
[10] = Cmax in BALB/C mouse at 10 mg/kg, po or 2 mg/kg, iv by LC-MS/MS method; type: ADME, organism-based; details: BALB/C, in vivo; in short: as §2
[11] = Clearance in human liver microsomes at 1 uM incubated for 10 mins by LC-MS/MS method; type: ADME, Microsome; in short: as §1

| bioavailability [1] [%] | CLhep predicted at 1 µM [2] [mL/min/kg] | clearance [3] [mL/min/kg] | solubility [4] [µg/mL] | Activity [5] [%] | AUC [6] [ng·h/mL] | half-life [7] [h] | Vd [8] | Tmax [9] [h] | Cmax [10] [ng/mL] | CLhep predicted at 1 µM [11] [mL/min/kg] | SMILES |
| --- | --- | --- | --- | --- | --- | --- | --- | --- | --- | --- | --- |
| – | 16 | – | – | 40 | – | – | – | – | – | 3 | CN1C[C@H](C(=O)Nc2ccc(Br)cc2)[C@@H](c2ccc(/C=C/C(=O)Nc3ccccc3N)cc2)C1 (racemic) |
| – | 62 | – | – | 200 | – | – | – | – | – | 15 | Cc1cc(NC(=O)[C@H]2CN(C)C[C@@H]2c2ccc(/C=C/C(=O)Nc3ccccc3N)cc2)ccc1F (racemic) |
| – | 65 | – | – | 170 | – | – | – | – | – | 14 | COc1cccc(NC(=O)[C@H]2CN(C)C[C@@H]2c2ccc(/C=C/C(=O)Nc3ccccc3N)cc2)c1 (racemic) |
| – | 56 | – | – | 190 | – | – | – | – | – | 6 | CN1C[C@H](C(=O)Nc2cccc(F)c2)[C@@H](c2ccc(/C=C/C(=O)Nc3ccccc3N)cc2)C1 (racemic) |
| – | 58 | – | – | 230 | – | – | – | – | – | 7 | CN1C[C@H](C(=O)Nc2cccc(Cl)c2)[C@@H](c2ccc(/C=C/C(=O)Nc3ccccc3N)cc2)C1 (racemic) |
| – | 27 | – | – | 180 | – | – | – | – | – | 12 | CN1C[C@H](C(=O)Nc2ccc(F)cc2F)[C@@H](c2ccc(/C=C/C(=O)Nc3ccccc3N)cc2)C1 (racemic) |
| – | 67 | – | – | 270 | – | – | – | – | – | 7 | CN1C[C@H](C(=O)Nc2ccccc2)[C@@H](c2ccc(/C=C/C(=O)Nc3ccccc3N)cc2)C1 (racemic) |
| – | 57 | – | – | 130 | – | – | – | – | – | 8 | Cc1ccc(NC(=O)[C@H]2CN(C)C[C@@H]2c2ccc(/C=C/C(=O)Nc3ccccc3N)cc2)cn1 (racemic) |
| – | 65 | – | – | 210 | – | – | – | – | – | 15 | Cc1cc(NC(=O)[C@H]2CN(C)C[C@@H]2c2ccc(/C=C/C(=O)Nc3ccccc3N)cc2)ccc1Cl (racemic) |
| – | 31 | – | – | 150 | – | – | – | – | – | 13 | CN1C[C@H](C(=O)Nc2ccc(Cl)cn2)[C@@H](c2ccc(/C=C/C(=O)Nc3ccccc3N)cc2)C1 (racemic) |
| – | 34 | – | – | 180 | – | – | – | – | – | 15 | CN1C[C@H](C(=O)Nc2ccc(F)c(Cl)c2)[C@@H](c2ccc(/C=C/C(=O)Nc3ccccc3N)cc2)C1 (racemic) |
| 29 | 46 | 53 | – | 180 | 911 | 4 | 7.2 | 1 | 262 | – | CN1C[C@H](C(=O)Nc2ccc(F)c(F)c2)[C@@H](c2ccc(/C=C/C(=O)Nc3ccccc3N)cc2)C1 (racemic) |

Continued, compound first:

| SMILES | bioavailability [1] [%] | CLhep predicted at 1 µM [2] [mL/min/kg] | clearance [3] [mL/min/kg] | solubility [4] [µg/mL] | Activity [5] [%] | AUC [6] [ng·h/mL] | half-life [7] [h] | Vd [8] | Tmax [9] [h] | Cmax [10] [ng/mL] | CLhep predicted at 1 µM [11] [mL/min/kg] |
| --- | --- | --- | --- | --- | --- | --- | --- | --- | --- | --- | --- |
| CN(C)[C@H]1CCN(C(C(=O)Nc2ccc(C(F)(F)F)cc2)c2ccc(/C=C/C(=O)Nc3ccccc3N)cc2)C1 (some centres not stated) | 21 | 34 | 67 | 610 (≈ 1110 µM) | 216 | – | – | – | – | – | – |
| CC(C)N1C[C@H](C(=O)Nc2ccc(Cl)cc2)[C@@H](c2ccc(/C=C/C(=O)Nc3ccccc3N)cc2)C1 (racemic) | 100 | 38 | 86 | – | 230 | 2080 | 5.4 | 32 | 2 | 331 | – |
| CC(C)(C)N1C[C@H](C(=O)Nc2ccc(Cl)cc2)[C@@H](c2ccc(/C=C/C(=O)Nc3ccccc3N)cc2)C1 (racemic) | 59 | 20 | 60 | – | 160 | 813 | 6.8 | 31 | 2 | 113 | 8 |
| CC(C)(CO)N1C[C@H](C(=O)Nc2ccc(Cl)cc2)[C@@H](c2ccc(/C=C/C(=O)Nc3ccccc3N)cc2)C1 (racemic) | 12 | 40 | 27 | – | 260 | 743 | 1.1 | 6.6 | 2 | 337 | 12 |
| Nc1ccccc1NC(=O)/C=C/c1ccc([C@H]2CN(c3ncccn3)C[C@@H]2C(=O)Nc2ccc(Cl)cc2)cc1 (racemic) | – | 44 | – | – | 120 | – | – | – | – | – | 11 |
| CN1C[C@H](C(=O)NC2CCCC2)[C@@H](c2ccc(/C=C/C(=O)Nc3ccccc3N)cc2)C1 (racemic) | – | 61 | – | – | 180 | – | – | – | – | – | 9 |
| Nc1ccccc1NC(=O)/C=C/c1ccc(C(NCCO)C(=O)Nc2ccc(C(F)(F)F)cc2)cc1 (racemic) | 71 | 33 | 49 | 5 (≈ 10 µM) | 117 | – | – | – | – | – | – |
| Nc1ccccc1NC(=O)/C=C/c1ccc([C@H]2CN(C3COC3)C[C@@H]2C(=O)Nc2ccc(Cl)cc2)cc1 (racemic) | – | 42 | – | – | 90 | – | – | – | – | – | 13 |
| Nc1ccccc1NC(=O)/C=C/c1ccc(C(NCCN2CCOCC2)C(=O)Nc2ccc(C(F)(F)F)cc2)cc1 (racemic) | 11 | 78 | 122 | 32 (≈ 56.4 µM) | 100 | – | – | – | – | – | – |
| CCN1C[C@H](C(=O)Nc2ccc(Cl)cc2)[C@@H](c2ccc(/C=C/C(=O)Nc3ccccc3N)cc2)C1 (racemic) | – | 35 | – | – | 170 | – | – | – | – | – | 12 |
| Nc1ccccc1NC(=O)/C=C/c1ccc([C@H]2CN(Cc3ccccc3)C[C@@H]2C(=O)Nc2ccc(Cl)cc2)cc1 (racemic) | – | 81 | – | – | 70 | – | – | – | – | – | 3 |
| COc1ccc(NC(=O)[C@H]2CN(C)C[C@@H]2c2ccc(/C=C/C(=O)Nc3ccccc3N)cc2)cc1 (racemic) | – | 54 | – | – | 170 | – | – | – | – | – | 14 |
| CC(C)c1ccc(NC(=O)[C@H]2CN(C)C[C@@H]2c2ccc(/C=C/C(=O)Nc3ccccc3N)cc2)cc1 (racemic) | – | 54 | – | – | 70 | – | – | – | – | – | 10 |
| CN1C[C@H](C(=O)Nc2cccnc2)[C@@H](c2ccc(/C=C/C(=O)Nc3ccccc3N)cc2)C1 (racemic) | – | 41 | – | – | 80 | – | – | – | – | – | 10 |
| Nc1ccccc1NC(=O)/C=C/c1ccc([C@H]2CN(C3CCOCC3)C[C@@H]2C(=O)Nc2ccc(Cl)cc2)cc1 (racemic) | 23 | 44 | 39 | – | 220 | 1000 | 4.9 | 5.6 | 0.17 | 315 | 12 |
| CN1C[C@H](C(=O)Nc2ccccn2)[C@@H](c2ccc(/C=C/C(=O)Nc3ccccc3N)cc2)C1 (racemic) | – | 40 | – | – | 140 | – | – | – | – | – | 8 |
| Nc1ccccc1NC(=O)/C=C/c1ccc(C(C(=O)Nc2ccc(Br)cc2)N2CC[C@H](O)C2)cc1 (some centres not stated) | 13 | 52 | 8 | 5 (≈ 9.34 µM) | 150 | – | – | – | – | – | – |
| CN1C[C@H](C(=O)N2CCCCC2)[C@@H](c2ccc(/C=C/C(=O)Nc3ccccc3N)cc2)C1 (racemic) | – | 42 | – | – | 10 | – | – | – | – | – | 9 |
| CN1C[C@H](C(=O)Nc2ccc(C#N)cc2)[C@@H](c2ccc(/C=C/C(=O)Nc3ccccc3N)cc2)C1 (racemic) | – | 35 | – | – | 80 | – | – | – | – | – | 1 |
| CN1C[C@H](C(=O)Nc2ccc(C(F)(F)F)cc2)[C@@H](c2ccc(/C=C/C(=O)Nc3ccccc3N)cc2)C1 (racemic) | – | 23 | – | – | 10 | – | – | – | – | – | 6 |

From ChEMBL document CHEMBL2177000, “Pharmacokinetic optimization of class-selective histone deacetylase inhibitors and identification of associated candidate predictive biomarkers of hepatocellular carcinoma tumor response” (J Med Chem, 2012)
